Assay results pooled from the literature.
Protocols differ between the studies behind these lines.
DRD2: D(2) dopamine receptor (DRD2, Homo sapiens, UniProt P14416)
MCU: Calcium uniporter protein, mitochondrial (MCU, Homo sapiens, UniProt Q8NE86)
ELANE: Neutrophil elastase (ELANE, Homo sapiens, UniProt P08246)

CC(C)C[C@H](NC(=O)[C@H](Cc1ccccc1)NC(=O)[C@H](Cc1ccc(O)cc1)NC(=O)CNC(=O)[C@H](CCCCN)NC(=O)[C@H](CO)NC(=O)[C@H](CCC(N)=O)NC(=O)CNC(=O)[C@@H](NC(=O)[C@H](CO)NC(=O)[C@@H]1CCCN1C(=O)[C@H](CO)NC(=O)[C@H](CCC(N)=O)NC(=O)[C@H](Cc1ccc(O)cc1)NC(=O)[C@H](CCC(=O)O)NC(=O)[C@H](C)NC(=O)[C@H](CCCCN)NC(=O)[C@@H](N)Cc1ccccc1)C(C)C)C(=O)N[C@@H](Cc1ccccc1)C(=O)N[C@@H](CCCNC(=N)N)C(=O)N1CCC[C@H]1C(=O)N[C@@H](CCCNC(=N)N)C(=O)N[C@@H](CC(N)=O)C(N)=O
IC50 (Neuromedin-U receptor 2 (Mus musculus, UniProt Q8BZ39); ligand displacement; radioligand; cell membranes): 0.03 nM

Nc1ncc(-c2nc(N3CCOCC3)nc(N3CCOCC3)n2)c(C(F)F)n1
IC50 (Serine/threonine-protein kinase mTOR (MTOR, Homo sapiens, UniProt P42345); ligand displacement; TR-FRET): 49.9 nM

COc1ccc2[nH]cc(CN3CCC(O)(c4ccc(SC)cc4)CC3)c2c1
IC50 (DRD2; ion current): 250 nM

Cl.Cl.N.N.N.N.N.N.N.N.[N-3].[Ru+4].[Ru+4]
IC50 (MCU; transporter uptake; inhibitor): 8.6 nM

CN[C@@H]1C[C@H]2O[C@@](C)([C@@H]1OC)n1c3ccccc3c3c4c(c5c6ccccc6n2c5c31)C(=O)NC4
IC50 (Serine/threonine-protein kinase LMTK3 (LMTK3, Homo sapiens, UniProt Q96Q04); enzyme activity; inhibitor; TR-FRET): 0.0045 nM

COc1ccc(C(=O)O)cc1S(=O)(=O)Nc1ccc(C(F)(F)F)cc1N1CCCCC1
IC50 (Endoplasmic reticulum aminopeptidase 2 (ERAP2, Homo sapiens, UniProt Q6P179, K392N); enzyme activity; inhibitor): 44000 nM

C[C@H](N)Cn1ncc2ccc3c(c21)CCCO3
IC50 (DRD2; ligand displacement; radioligand): > 100000 nM

N.N.N.N.N.N.N.N.O=C(O)c1ccccc1.O=C(O)c1ccccc1.[N-3].[Ru+4].[Ru+4]
IC50 (MCU; transporter uptake; inhibitor): 13.9 nM

CC(C)C[C@H](NC(=O)[C@H](Cc1ccccc1)NC(=O)c1cnccn1)B(O)O
IC50 (ELANE; enzyme activity; inhibitor): > 33000 nM

O=C(O)c1c(Cl)c(Cl)c(Cl)c(Cl)c1-c1c2cc(I)c(=O)c(I)c-2oc2c(I)c(O)c(I)cc12
IC50 (Delta-aminolevulinic acid dehydratase (Homo sapiens, UniProt P13716, C162A/K59N); enzyme activity; inhibitor; absorbance; pH 8): 6900 nM

N#Cc1nn(C(=O)C2CCCC2)c2ncccc12
IC50 (ELANE; enzyme activity; inhibitor; fluorescence): 160 nM
